Results taken from ChEMBL document CHEMBL1165965, “Synthesis and structure-activity relationships of 1,2,3,4-tetrahydropyrido[2,3-b]pyrazines as potent and selective inhibitors of the anaplastic lymphoma kinase” (Bioorg Med Chem, 2010).

Legend:
[1] = target: T1, Calcium/calmodulin-dependent protein kinase type IV (Homo sapiens) (UniProt Q16566); assay: Inhibition of CAMK4 at 1 uM
T1 sequence (whole entry): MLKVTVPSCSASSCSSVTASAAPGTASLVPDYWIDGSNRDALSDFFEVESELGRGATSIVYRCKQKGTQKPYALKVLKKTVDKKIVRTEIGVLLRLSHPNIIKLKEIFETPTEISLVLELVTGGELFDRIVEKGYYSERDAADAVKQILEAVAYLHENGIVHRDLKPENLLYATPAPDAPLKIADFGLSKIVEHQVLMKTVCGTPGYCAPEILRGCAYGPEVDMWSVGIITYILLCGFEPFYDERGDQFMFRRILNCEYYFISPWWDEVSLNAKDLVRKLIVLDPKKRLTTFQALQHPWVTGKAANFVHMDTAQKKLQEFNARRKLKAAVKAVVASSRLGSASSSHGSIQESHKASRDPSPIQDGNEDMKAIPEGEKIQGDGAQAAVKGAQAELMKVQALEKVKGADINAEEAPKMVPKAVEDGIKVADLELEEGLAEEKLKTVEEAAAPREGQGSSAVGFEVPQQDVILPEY

[2] = target: T2, Serine/threonine-protein kinase 4 (Homo sapiens) (UniProt Q13043); assay: Inhibition of MST1 at 1 uM
T2 sequence (whole entry): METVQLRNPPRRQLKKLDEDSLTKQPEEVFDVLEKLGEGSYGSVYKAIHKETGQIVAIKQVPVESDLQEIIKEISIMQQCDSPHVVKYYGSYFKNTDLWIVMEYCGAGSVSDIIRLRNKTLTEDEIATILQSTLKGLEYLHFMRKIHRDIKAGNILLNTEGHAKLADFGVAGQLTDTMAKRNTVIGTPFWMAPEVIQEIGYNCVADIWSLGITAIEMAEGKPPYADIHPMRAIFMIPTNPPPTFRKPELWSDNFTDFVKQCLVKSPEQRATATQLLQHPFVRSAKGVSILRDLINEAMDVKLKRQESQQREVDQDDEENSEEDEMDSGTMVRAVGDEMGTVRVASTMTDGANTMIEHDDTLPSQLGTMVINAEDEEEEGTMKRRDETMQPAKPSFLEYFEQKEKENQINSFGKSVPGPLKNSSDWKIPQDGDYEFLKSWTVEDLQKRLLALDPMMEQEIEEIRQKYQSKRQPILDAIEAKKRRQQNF

[3] = target: Mitogen-activated protein kinase kinase kinase kinase 1 (Homo sapiens) (UniProt Q92918); assay: Inhibition of HPK1 at 1 uM
[4] = target: Insulin-like growth factor 1 receptor (Homo sapiens) (UniProt P08069); assay: Inhibition of IGF1R at 1 uM
Insulin-like growth factor 1 receptor (Homo sapiens), sequence (P08069 31-736 limits assumed): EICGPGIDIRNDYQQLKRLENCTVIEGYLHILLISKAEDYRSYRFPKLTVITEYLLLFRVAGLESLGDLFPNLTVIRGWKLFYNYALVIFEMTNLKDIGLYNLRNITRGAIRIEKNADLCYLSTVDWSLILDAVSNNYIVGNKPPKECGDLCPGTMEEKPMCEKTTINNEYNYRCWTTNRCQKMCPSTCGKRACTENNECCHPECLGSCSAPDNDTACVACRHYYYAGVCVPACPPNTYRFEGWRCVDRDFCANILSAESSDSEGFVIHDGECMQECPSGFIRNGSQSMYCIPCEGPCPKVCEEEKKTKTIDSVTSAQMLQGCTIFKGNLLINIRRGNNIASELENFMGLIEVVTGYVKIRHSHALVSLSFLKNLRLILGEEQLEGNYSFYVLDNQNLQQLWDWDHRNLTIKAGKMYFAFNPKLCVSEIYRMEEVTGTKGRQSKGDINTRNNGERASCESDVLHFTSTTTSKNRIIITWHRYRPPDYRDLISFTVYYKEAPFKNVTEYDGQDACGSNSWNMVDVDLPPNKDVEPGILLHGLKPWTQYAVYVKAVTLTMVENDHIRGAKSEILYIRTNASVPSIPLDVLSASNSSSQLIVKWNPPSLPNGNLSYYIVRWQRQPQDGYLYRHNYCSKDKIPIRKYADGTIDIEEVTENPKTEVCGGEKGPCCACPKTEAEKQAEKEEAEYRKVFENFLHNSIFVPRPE
Insulin-like growth factor 1 receptor (Homo sapiens), sequence (P08069 741-1367 limits assumed): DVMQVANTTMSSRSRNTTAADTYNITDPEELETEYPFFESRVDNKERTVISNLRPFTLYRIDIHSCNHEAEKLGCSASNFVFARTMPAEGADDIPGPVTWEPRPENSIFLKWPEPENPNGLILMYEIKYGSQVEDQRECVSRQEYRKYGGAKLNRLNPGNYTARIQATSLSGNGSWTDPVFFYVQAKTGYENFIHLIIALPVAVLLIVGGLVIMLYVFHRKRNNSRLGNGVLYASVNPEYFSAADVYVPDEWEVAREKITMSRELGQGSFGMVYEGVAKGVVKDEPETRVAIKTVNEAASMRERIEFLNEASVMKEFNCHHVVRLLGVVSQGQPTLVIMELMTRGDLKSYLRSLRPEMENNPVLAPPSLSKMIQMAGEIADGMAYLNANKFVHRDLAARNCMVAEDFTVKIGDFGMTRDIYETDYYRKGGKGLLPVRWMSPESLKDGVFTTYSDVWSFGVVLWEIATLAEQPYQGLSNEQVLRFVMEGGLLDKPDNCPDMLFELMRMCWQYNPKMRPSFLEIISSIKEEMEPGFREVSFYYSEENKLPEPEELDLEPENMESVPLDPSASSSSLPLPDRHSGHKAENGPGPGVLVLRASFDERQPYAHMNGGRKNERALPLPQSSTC
In short: (§1)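 Single-concentration screen on the Ambit KINOMEscan platform, run against a panel of 250–400 kinases. Per-kinase inhibition was also summarized as S(90), the fraction of kinases inhibited by more than 90%.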

[5] = target: T3, Activin receptor type-1B (Homo sapiens) (UniProt P36896); assay: Inhibition of ACVR1B at 1 uM
T3 sequence (whole entry): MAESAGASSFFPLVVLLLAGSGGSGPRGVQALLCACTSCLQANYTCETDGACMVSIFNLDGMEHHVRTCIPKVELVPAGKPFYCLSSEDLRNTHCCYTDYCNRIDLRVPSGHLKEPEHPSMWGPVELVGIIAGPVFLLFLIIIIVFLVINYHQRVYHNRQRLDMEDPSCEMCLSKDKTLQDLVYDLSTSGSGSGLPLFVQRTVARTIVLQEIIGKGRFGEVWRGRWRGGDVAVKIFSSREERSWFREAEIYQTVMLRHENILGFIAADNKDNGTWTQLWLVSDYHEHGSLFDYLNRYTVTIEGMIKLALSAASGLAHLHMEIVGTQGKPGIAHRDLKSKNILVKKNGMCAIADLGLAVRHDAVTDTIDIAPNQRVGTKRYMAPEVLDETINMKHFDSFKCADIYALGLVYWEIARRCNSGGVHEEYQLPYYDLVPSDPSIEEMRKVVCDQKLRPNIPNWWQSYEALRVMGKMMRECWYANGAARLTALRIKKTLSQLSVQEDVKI
In short: (§2)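 Ambit KINOMEscan screen at a single concentration across a 250–400 kinase panel, recorded as percent inhibition. Selectivity was expressed as S(90), the fraction of kinases inhibited >90%.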

[6] = target: Wee1-like protein kinase (Homo sapiens) (UniProt P30291); assay: Inhibition of WEE1 at 1 uM
[7] = tested on: Mast/stem cell growth factor receptor Kit (Homo sapiens), P10721 [L576P]; assay: Inhibition of KIT L576P mutant at 1 uM
Mast/stem cell growth factor receptor Kit (Homo sapiens), P10721 [L576P], sequence (P10721 whole entry L576P): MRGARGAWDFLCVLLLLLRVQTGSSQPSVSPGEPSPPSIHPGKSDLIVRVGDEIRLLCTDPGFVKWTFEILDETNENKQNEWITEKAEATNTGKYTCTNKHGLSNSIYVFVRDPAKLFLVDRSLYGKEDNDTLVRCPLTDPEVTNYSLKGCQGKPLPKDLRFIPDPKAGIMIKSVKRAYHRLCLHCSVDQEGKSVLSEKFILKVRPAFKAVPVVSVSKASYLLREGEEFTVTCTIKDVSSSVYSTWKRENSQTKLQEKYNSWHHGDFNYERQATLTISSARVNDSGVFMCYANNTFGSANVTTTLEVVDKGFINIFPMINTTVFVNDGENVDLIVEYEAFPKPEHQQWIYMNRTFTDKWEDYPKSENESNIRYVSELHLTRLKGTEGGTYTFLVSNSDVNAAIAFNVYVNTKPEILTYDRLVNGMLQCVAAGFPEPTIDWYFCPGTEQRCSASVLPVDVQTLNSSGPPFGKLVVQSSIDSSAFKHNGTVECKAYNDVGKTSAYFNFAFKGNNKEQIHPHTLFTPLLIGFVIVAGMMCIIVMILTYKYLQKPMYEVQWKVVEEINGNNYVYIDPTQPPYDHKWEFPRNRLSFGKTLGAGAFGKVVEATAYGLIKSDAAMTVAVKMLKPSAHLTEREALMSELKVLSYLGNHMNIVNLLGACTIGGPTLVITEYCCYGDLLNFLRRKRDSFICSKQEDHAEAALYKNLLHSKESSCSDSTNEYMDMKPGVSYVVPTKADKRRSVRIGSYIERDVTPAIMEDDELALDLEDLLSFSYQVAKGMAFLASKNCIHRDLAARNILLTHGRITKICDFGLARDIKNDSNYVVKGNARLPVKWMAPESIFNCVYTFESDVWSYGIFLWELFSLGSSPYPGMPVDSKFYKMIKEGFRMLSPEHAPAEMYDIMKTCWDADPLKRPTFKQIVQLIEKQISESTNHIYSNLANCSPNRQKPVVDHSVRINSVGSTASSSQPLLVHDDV

[8] = target: Calcium/calmodulin-dependent protein kinase type 1G (Homo sapiens) (UniProt Q96NX5); assay: Inhibition of CAMK1G at 1 uM; in short: as §2
Calcium/calmodulin-dependent protein kinase type 1G (Homo sapiens), sequence (Q96NX5 whole entry): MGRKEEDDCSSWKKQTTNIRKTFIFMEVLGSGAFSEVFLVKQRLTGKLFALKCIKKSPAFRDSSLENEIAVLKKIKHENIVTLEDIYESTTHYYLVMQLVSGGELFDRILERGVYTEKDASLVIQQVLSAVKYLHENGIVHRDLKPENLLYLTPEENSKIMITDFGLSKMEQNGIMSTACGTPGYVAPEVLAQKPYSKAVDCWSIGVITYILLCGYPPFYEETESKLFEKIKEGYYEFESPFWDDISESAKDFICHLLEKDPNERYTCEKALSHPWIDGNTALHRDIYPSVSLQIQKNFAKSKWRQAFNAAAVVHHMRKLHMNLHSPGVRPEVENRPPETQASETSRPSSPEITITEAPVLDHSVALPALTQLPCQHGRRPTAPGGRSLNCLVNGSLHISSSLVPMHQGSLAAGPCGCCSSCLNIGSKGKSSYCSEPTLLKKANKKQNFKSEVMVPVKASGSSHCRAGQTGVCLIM

[9] = target: SRSF protein kinase 1 (Homo sapiens) (UniProt Q96SB4); assay: Inhibition of SRPK1 at 1 uM
[10] = tested on: Proto-oncogene tyrosine-protein kinase receptor Ret (Homo sapiens), P07949 [M918T]; assay: Inhibition of RET M918T mutant at 1 uM
Proto-oncogene tyrosine-protein kinase receptor Ret (Homo sapiens), P07949 [M918T], sequence (P07949 whole entry M918T): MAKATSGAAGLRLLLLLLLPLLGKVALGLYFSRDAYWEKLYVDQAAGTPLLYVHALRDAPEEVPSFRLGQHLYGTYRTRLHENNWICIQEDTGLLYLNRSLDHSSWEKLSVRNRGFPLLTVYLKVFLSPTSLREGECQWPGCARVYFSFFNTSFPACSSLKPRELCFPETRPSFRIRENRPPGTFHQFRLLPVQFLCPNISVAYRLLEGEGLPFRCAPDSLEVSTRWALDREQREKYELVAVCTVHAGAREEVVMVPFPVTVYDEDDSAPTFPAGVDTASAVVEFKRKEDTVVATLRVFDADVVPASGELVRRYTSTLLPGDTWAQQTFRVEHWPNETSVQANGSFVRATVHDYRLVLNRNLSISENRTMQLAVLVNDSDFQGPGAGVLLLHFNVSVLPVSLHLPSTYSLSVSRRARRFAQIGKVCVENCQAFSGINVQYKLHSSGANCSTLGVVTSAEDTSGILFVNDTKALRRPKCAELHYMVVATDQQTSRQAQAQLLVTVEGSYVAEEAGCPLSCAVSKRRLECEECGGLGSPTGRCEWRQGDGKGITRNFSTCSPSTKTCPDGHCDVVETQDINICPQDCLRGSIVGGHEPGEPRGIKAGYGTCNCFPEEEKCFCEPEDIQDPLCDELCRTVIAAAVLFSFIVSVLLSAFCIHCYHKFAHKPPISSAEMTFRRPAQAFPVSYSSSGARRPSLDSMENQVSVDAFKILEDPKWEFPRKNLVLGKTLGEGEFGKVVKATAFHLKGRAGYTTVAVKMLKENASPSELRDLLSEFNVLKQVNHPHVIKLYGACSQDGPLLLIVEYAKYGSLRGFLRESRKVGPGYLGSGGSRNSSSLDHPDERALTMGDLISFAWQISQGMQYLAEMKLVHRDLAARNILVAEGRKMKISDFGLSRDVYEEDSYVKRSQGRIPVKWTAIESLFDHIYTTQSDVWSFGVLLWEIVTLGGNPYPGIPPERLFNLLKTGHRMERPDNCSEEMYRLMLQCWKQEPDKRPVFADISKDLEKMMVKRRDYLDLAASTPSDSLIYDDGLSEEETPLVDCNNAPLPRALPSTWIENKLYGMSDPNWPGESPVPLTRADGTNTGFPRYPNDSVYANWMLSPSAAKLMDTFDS

[11] = target: Death-associated protein kinase 1 (Homo sapiens) (UniProt P53355); assay: Inhibition of DAPK1 at 1 uM
In short: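 Single-concentration screen using Ambit Bioscience KINOMEscan technology across a panel of 250–400 kinases. Per-kinase inhibition from this screen was summarized as S(90), the fraction of kinases inhibited by more than 90%.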

[12] = target: AP2-associated protein kinase 1 (Homo sapiens) (UniProt Q2M2I8); assay: Inhibition of AAK1 at 1 uM; in short: as §2
AP2-associated protein kinase 1 (Homo sapiens), sequence (Q2M2I8 whole entry, looked up): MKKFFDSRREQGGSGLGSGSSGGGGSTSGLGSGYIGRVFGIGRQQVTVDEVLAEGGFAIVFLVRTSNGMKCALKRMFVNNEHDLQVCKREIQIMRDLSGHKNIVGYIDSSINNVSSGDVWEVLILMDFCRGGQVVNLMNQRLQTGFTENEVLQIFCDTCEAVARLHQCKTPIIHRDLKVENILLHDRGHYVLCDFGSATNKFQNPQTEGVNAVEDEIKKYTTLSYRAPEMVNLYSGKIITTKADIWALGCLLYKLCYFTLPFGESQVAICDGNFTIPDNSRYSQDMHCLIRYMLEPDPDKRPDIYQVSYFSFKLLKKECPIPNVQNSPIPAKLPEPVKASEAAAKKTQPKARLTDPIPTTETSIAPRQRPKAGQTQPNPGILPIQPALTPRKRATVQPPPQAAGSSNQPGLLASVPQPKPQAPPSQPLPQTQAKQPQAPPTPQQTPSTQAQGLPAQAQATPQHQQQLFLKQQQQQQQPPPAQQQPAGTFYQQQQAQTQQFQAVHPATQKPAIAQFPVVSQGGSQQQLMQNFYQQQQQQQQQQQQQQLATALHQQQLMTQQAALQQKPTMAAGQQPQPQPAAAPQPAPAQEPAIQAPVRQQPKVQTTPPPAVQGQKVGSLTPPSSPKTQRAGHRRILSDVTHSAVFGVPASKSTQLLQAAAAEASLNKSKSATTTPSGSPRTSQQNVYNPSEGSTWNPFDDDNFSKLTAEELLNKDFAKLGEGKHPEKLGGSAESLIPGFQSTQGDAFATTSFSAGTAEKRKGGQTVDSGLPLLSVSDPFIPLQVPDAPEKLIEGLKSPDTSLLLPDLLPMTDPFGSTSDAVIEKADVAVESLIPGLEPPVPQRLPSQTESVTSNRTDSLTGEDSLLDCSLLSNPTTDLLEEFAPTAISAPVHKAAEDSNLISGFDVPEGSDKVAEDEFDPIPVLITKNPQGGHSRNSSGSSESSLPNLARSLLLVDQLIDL

[13] = tested on: Tyrosine-protein kinase ABL1 (Homo sapiens), P00519 [Q252H]; assay: Inhibition of ABL1 Q252H mutant at 1 uM; in short: as §2
[14] = target: STE20/SPS1-related proline-alanine-rich protein kinase (Homo sapiens) (UniProt Q9UEW8); assay: Inhibition of STK39 at 1 uM
[15] = target: Glycogen synthase kinase-3 beta (Homo sapiens) (UniProt P49841); assay: Inhibition of GSK3B at 1 uM; in short: as §1
[16] = target: Proto-oncogene tyrosine-protein kinase receptor Ret (Homo sapiens) (UniProt P07949); assay: Inhibition of RET at 1 uM
Proto-oncogene tyrosine-protein kinase receptor Ret (Homo sapiens), sequence (P07949 whole entry): as the sequence (P07949 whole entry M918T) above, with T918M counted along it

[17] = tested on: Tyrosine-protein kinase ABL1 (Homo sapiens), P00519 [E255K]; assay: Inhibition of ABL1 E255K mutant at 1 uM; in short: as §2
[18] = tested on: Hepatocyte growth factor receptor (Homo sapiens), P08581 [M1250T]; assay: Inhibition of MET M1250T mutant at 1 uM

| SMILES | inhibition [1] [%] | inhibition [2] [%] | inhibition [3] [%] | inhibition [4] [%] | inhibition [5] [%] | inhibition [6] [%] | inhibition [7] [%] | inhibition [8] [%] | inhibition [9] [%] | inhibition [10] [%] | inhibition [12] [%] | inhibition [13] [%] | inhibition [14] [%] | inhibition [15] [%] | inhibition [16] [%] | inhibition [17] [%] | inhibition [18] [%] | inhibition [11] [%] |
| --- | --- | --- | --- | --- | --- | --- | --- | --- | --- | --- | --- | --- | --- | --- | --- | --- | --- | --- |
| O=C(O)c1ccc(-c2cnc3c(c2)N(Cc2cc(Cl)ccc2C(F)(F)F)CCN3)cc1 | – | – | – | < 50 | < 50 | – | – | < 50 | < 50 | – | < 50 | < 50 | – | < 50 | < 50 | < 50 | – | < 50 |
| O=C(c1ccc(-c2cnc3c(c2)N(Cc2cc(Cl)ccc2C(F)(F)F)CCN3)cc1)N1CCCCC1 | – | – | – | < 50 | < 50 | – | – | < 50 | < 50 | – | < 50 | < 50 | – | < 50 | < 50 | < 50 | – | < 50 |
| COC1CCN(C(=O)c2ccc(-c3cnc4c(c3)N(Cc3cc(Cl)ccc3C(F)(F)F)CCN4)cc2)CC1 | – | – | – | < 50 | < 50 | – | – | < 50 | < 50 | – | < 50 | < 50 | – | < 50 | < 50 | < 50 | – | < 50 |
| O=C(c1ccc(-c2cnc3c(c2)N(Cc2cc(Cl)ccc2C(F)(F)F)CCN3)cc1)N1CCC(N2CCCC2)CC1 | – | – | 88.7 | < 50 | < 50 | – | – | < 50 | < 50 | – | < 50 | 63 | 73.2 | < 50 | < 50 | < 50 | – | < 50 |

More lines, main results first:

| inhibition [1] [%] | inhibition [2] [%] | inhibition [3] [%] | inhibition [4] [%] | inhibition [5] [%] | inhibition [6] [%] | inhibition [7] [%] | inhibition [8] [%] | inhibition [9] [%] | inhibition [10] [%] | inhibition [12] [%] | inhibition [13] [%] | inhibition [14] [%] | inhibition [15] [%] | inhibition [16] [%] | inhibition [17] [%] | inhibition [18] [%] | SMILES | inhibition [11] [%] |
| --- | --- | --- | --- | --- | --- | --- | --- | --- | --- | --- | --- | --- | --- | --- | --- | --- | --- | --- |
| < 50 | < 50 | < 50 | < 50 | < 50 | < 50 | 90 | < 50 | < 50 | < 50 | < 50 | < 50 | < 50 | < 50 | < 50 | < 50 | < 50 | CC(=O)N1CCN(c2cc(-c3cnc4c(c3)N(Cc3cc(Cl)ccc3C(F)(F)F)CCN4)ccn2)CC1 | < 50 |
| < 50 | < 50 | < 50 | < 50 | < 50 | < 50 | 80 | < 50 | < 50 | < 50 | < 50 | < 50 | < 50 | < 50 | < 50 | < 50 | < 50 | CN1CCN(c2ccc(-c3cnc4c(c3)N(Cc3cc(Cl)ccc3C(F)(F)F)CCN4)cn2)CC1 | < 50 |
| < 50 | < 50 | < 50 | < 50 | < 50 | < 50 | 75 | < 50 | < 50 | < 50 | < 50 | < 50 | < 50 | < 50 | < 50 | < 50 | < 50 | CN1CCN(c2ccc(-c3cnc4c(c3)N(Cc3cc(F)ccc3F)CCN4)cn2)CC1 | < 50 |
| < 50 | < 50 | < 50 | < 50 | < 50 | < 50 | 98 | < 50 | < 50 | < 50 | < 50 | < 50 | < 50 | < 50 | < 50 | < 50 | < 50 | CN1CCN(c2ccc(-c3cnc4c(c3)N(Cc3cc(Cl)ccc3Cl)CCN4)cn2)CC1 | < 50 |
| < 50 | < 50 | < 50 | < 50 | < 50 | < 50 | 73 | < 50 | < 50 | < 50 | < 50 | 72 | < 50 | < 50 | < 50 | 70 | 82 | CN1CCN(c2ccc(-c3cnc4c(c3)N(Cc3c(F)ccc(F)c3Cl)CCN4)cn2)CC1 | < 50 |
| < 50 | 73 | < 50 | < 50 | < 50 | < 50 | 99 | < 50 | < 50 | 67 | < 50 | < 50 | < 50 | < 50 | 77 | < 50 | 86 | FC(F)(F)c1ccc(Cl)cc1CN1CCNc2ncc(-c3ccnc(N4CCNCC4)c3)cc21 | < 50 |
